Structures are written as SMILES. Active and inactive are the calls of the source. The calls are words filed in the database; no cut-off is given here.

Sequence of Serine/threonine-protein kinase B-raf (Mus musculus, UniProt P28028, V600E) (P28028 whole entry, looked up, stated change not applied): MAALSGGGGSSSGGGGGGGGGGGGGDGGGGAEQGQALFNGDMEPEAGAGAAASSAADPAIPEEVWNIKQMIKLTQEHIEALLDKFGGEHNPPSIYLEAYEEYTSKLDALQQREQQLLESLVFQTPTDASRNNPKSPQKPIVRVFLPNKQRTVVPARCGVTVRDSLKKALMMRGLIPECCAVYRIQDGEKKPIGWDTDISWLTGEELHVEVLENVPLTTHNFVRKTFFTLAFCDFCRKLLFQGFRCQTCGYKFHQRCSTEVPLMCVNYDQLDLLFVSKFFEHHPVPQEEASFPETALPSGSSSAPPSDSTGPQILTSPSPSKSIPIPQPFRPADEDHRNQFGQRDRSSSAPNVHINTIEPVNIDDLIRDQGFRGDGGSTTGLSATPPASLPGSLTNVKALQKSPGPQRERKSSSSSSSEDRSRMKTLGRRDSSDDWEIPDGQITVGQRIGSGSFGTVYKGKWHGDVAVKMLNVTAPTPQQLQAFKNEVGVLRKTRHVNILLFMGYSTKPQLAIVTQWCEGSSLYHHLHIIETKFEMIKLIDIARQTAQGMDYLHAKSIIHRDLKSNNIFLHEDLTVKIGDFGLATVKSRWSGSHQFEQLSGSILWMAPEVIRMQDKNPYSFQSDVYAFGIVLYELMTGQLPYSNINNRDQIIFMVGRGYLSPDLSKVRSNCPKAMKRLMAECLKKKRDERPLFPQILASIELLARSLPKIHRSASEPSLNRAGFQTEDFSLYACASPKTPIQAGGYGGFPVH

One data set has as its system HCT-116. The experiment in a line: Antiproliferative activity against wild type BRAF expressing human HCT116 cells after 48 hrs by MTT assay. The class given is functional, cell-based. Particulars: HCT-116, 48 h. The gist of the method: (§1)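 MTT assay. Cells seeded at 10^4 per well in 96-well plates and left 24 h. Compounds then added at 0.01, 0.1, 1, 10 and 100 µM for 48 h. IC50 values calculated from the viability data.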
Take `O=C(Nc1cccc(C(=O)Nc2ccc3[nH]ccc3c2)c1)c1ccc(Cl)cc1`: it took 22.3 µM to reach half-maximal inhibition (IC50).
On the same count and under the same terms, the value for `O=C(Nc1ccc2[nH]ccc2c1)c1cccc(NC(=O)c2ccccn2)c1` was 23.8 µM.
Still for that read-out and setting: then `O=C(Nc1ccc2[nH]ncc2c1)c1cccc(NC(=O)c2ccc(Br)cn2)c1`, with 22.2 µM; and `O=C(Nc1cccc(C(=O)Nc2ccc3[nH]ncc3c2)c1)c1ccc(C(F)(F)F)cc1`, with 18.7 µM; and `O=C(Nc1cccc(C(=O)Nc2ccc3[nH]ncc3c2)c1)c1ccccc1`, with 30.9 µM.

The next data set deals with A-375. The experiment in a line: Induction of apoptosis in human A375 cells assessed as late apoptotic cells at 2 uM after 24 hrs by Annexin V-FITC/propidium iodide double staining-based flow cytometry (reference value: 2.36%). The class given is functional.
Conditions: not given
On to `O=C(Nc1cccc(C(=O)Nc2ccc3[nH]ncc3c2)c1)c1ccc(C(F)(F)F)cc1`, for which the Activity stood at 14.6%.

For a further data set, the system named is A-375. The experiment in a line: Induction of apoptosis in human A375 cells assessed as viable cells at 4 uM after 24 hrs by Annexin V-FITC/propidium iodide double staining-based flow cytometry (reference value: 96.2%). Particulars: A-375, 24 h, read-out: Activity. The class given is functional.
As to `O=C(Nc1cccc(C(=O)Nc2ccc3[nH]ncc3c2)c1)c1ccc(C(F)(F)F)cc1`, the viability at 4 µM came to 71%.

For another data set, the target named is T1, Serine/threonine-protein kinase B-raf (Homo sapiens, UniProt P15056). The experiment in a line: Induction of wild type BRAF activation in human WM1361 cells assessed as increase in MEK phosphorylation up to 0.15 uM by Western blot analysis. The class given is cell-based.
T1 sequence (P15056 whole entry): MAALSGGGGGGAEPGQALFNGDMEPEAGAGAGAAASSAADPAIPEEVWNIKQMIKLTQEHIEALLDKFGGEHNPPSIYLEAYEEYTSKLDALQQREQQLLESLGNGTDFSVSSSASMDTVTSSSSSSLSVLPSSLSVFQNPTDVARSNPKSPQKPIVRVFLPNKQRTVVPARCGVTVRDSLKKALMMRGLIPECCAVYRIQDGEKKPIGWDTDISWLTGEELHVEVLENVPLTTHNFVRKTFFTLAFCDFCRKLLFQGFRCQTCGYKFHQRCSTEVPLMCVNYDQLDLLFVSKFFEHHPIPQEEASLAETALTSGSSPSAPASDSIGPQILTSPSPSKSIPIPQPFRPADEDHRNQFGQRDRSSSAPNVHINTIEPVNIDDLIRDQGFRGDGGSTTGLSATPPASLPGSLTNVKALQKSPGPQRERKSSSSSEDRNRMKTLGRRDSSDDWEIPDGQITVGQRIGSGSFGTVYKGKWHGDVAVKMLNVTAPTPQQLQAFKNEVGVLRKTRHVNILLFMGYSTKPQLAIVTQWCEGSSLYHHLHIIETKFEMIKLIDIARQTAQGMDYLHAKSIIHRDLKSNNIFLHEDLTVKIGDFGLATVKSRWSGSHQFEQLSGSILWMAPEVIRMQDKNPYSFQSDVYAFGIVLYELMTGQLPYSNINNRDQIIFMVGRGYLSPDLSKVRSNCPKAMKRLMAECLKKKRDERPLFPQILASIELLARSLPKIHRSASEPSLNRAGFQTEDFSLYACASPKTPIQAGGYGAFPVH
Conditions: not given
The gist of the method:
(§2)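 Cells in 6-well plates were lysed in RIPA with PMSF on ice for 30 min and cleared at 12,000 g, 4 °C. Protein was measured by BCA, run on SDS-PAGE and moved to PVDF. Blots were blocked in 5% milk/TBST, given primary antibodies (1:500–1:1000) overnight at 4 °C, then HRP secondaries (1:5000–1:10000) for 1 h. Bands were detected by ECL.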
In the case of `O=C(Nc1cccc(C(=O)Nc2ccc3[nH]ncc3c2)c1)c1ccc(C(F)(F)F)cc1`, the Activity entry is “Not Active”.

The next data set addresses T1, Serine/threonine-protein kinase B-raf. The experiment in a line: Inhibition of wild type BRAF in human WM1361 cells assessed as reduction in ERK phosphorylation at 0.5 uM by Western blot analysis. It counts as cell-based.
Conditions: not given
The gist of the method:
as §2
Turning to `O=C(Nc1cccc(C(=O)Nc2ccc3[nH]ncc3c2)c1)c1ccc(C(F)(F)F)cc1`, the inhibition result was “Active”.

A further data set concerns A-375. The experiment in a line: Induction of apoptosis in human A375 cells assessed as early apoptotic cells at 4 uM after 24 hrs by Annexin V-FITC/propidium iodide double staining-based flow cytometry (reference value: 1.19%).
Conditions: not given
It counts as functional.
On to `O=C(Nc1cccc(C(=O)Nc2ccc3[nH]ncc3c2)c1)c1ccc(C(F)(F)F)cc1`, for which the Activity stood at 12.2%.

The next data set concerns the target Serine/threonine-protein kinase B-raf (Mus musculus, UniProt P28028, V600E). The experiment in a line: Inhibition of mouse full length GST-tagged BRAF V600E mutant using recombinant human full length N-terminal His-tagged MEK1 as substrate preincubated for 1 hr followed by substrate addition measured after 25 mins by Nu-page gel-based phosphor screen analysis.
Conditions: not given
Take `O=C(Nc1cccc(C(=O)Nc2ccc3[nH]ccc3c2)c1)c1ccc(Cl)cc1`: the IC50 amounted to 2.61 µM.
Still for that read-out and setting: the value for `O=C(Nc1ccc2[nH]ccc2c1)c1cccc(NC(=O)c2ccccn2)c1` was 3.52 µM.
`O=C(Nc1ccc2[nH]ncc2c1)c1cccc(NC(=O)c2ccc(Br)cn2)c1`: the IC50 was 0.46 µM.
Same read-out and setting: then `O=C(Nc1cccc(C(=O)Nc2ccc3[nH]ncc3c2)c1)c1ccc(C(F)(F)F)cc1`, with 0.18 µM.
Take `O=C(Nc1cccc(C(=O)Nc2ccc3[nH]ncc3c2)c1)c1ccccc1`: the IC50 was determined as 5.22 µM.

The subject of a further data set is A-375. The experiment in a line: Induction of apoptosis in human A375 cells assessed as necrotic cells at 1 uM after 24 hrs by Annexin V-FITC/propidium iodide double staining-based flow cytometry (reference value: 0.227%).
Conditions: not given
It counts as functional.
Regarding `O=C(Nc1cccc(C(=O)Nc2ccc3[nH]ncc3c2)c1)c1ccc(C(F)(F)F)cc1`, the Activity came to 1.56%.

For the next data set, the system named is A-375. The experiment in a line: Induction of apoptosis in human A375 cells after 24 hrs by Annexin V-FITC/propidium iodide double staining-based flow cytometry. The class given is functional, cell-based.
Conditions: not given
Consider `O=C(Nc1cccc(C(=O)Nc2ccc3[nH]ncc3c2)c1)c1ccc(C(F)(F)F)cc1`, for which the Activity entry is “Dose-dependent effect”.

A further data set has as its system Serine/threonine-protein kinase B-raf (Homo sapiens), P15056 [V600E]. The experiment in a line: Inhibition of BRAF V600E mutant in human A375 cells assessed as reduction in ERK phosphorylation by Western blot analysis. It counts as cell-based.
Conditions: not given
The gist of the method:
as §2
Take `O=C(Nc1cccc(C(=O)Nc2ccc3[nH]ncc3c2)c1)c1ccc(C(F)(F)F)cc1`: the inhibition entry is “Dose-dependent effect”.

Another data set deals with A-375. The experiment in a line: Induction of apoptosis in human A375 cells assessed as viable cells at 1 uM after 24 hrs by Annexin V-FITC/propidium iodide double staining-based flow cytometry (reference value: 96.2%). The class given is functional. Conditions: A-375, 24 h, read-out: Activity.
For `O=C(Nc1cccc(C(=O)Nc2ccc3[nH]ncc3c2)c1)c1ccc(C(F)(F)F)cc1`, the viability at 1 µM was 80.3%.

A further data set concerns A-375. The experiment in a line: Effect on total MEK protein levels in human A375 cells at 0.05 to 5 uM by Western blot analysis. Particulars: a-375, 5 µM. The class given is ADME, cell-based. The gist of the method:
as §2
Consider `O=C(Nc1cccc(C(=O)Nc2ccc3[nH]ncc3c2)c1)c1ccc(C(F)(F)F)cc1`, for which the Activity result is listed as “Non-Toxic”.

For another data set, the system named is A-375. The experiment in a line: Induction of apoptosis in human A375 cells assessed as late apoptotic cells at 4 uM after 24 hrs by Annexin V-FITC/propidium iodide double staining-based flow cytometry (reference value: 2.36%). The class given is functional.
Conditions: not given
As to `O=C(Nc1cccc(C(=O)Nc2ccc3[nH]ncc3c2)c1)c1ccc(C(F)(F)F)cc1`, the Activity amounted to 16.1%.

The subject of the next data set is A-375. The experiment in a line: Induction of apoptosis in human A375 cells assessed as early apoptotic cells at 1 uM after 24 hrs by Annexin V-FITC/propidium iodide double staining-based flow cytometry (reference value: 1.19%). It counts as functional.
Conditions: not given
For the molecule `O=C(Nc1cccc(C(=O)Nc2ccc3[nH]ncc3c2)c1)c1ccc(C(F)(F)F)cc1`, the Activity was 8.05%.

Another data set concerns A-375. The experiment in a line: Induction of apoptosis in human A375 cells assessed as late apoptotic cells at 1 uM after 24 hrs by Annexin V-FITC/propidium iodide double staining-based flow cytometry (reference value: 2.36%). The class given is functional.
Conditions: not given
As for `O=C(Nc1cccc(C(=O)Nc2ccc3[nH]ncc3c2)c1)c1ccc(C(F)(F)F)cc1`, the Activity is 10.1%.

The next data set has as its target T1, Serine/threonine-protein kinase B-raf. The experiment in a line: Inhibition of wild type BRAF in human WM1361 cells assessed as reduction in MEK phosphorylation at 0.5 uM by Western blot analysis.
Conditions: not given
It counts as cell-based. The gist of the method: as §2
`O=C(Nc1cccc(C(=O)Nc2ccc3[nH]ncc3c2)c1)c1ccc(C(F)(F)F)cc1`: the inhibition entry is “Active”.

The subject of another data set is HT-29. The experiment in a line: Antiproliferative activity against human HT-29 cells harboring BRAF V600E mutant after 48 hrs by MTT assay. The class given is functional, cell-based. Conditions: HT-29, 48 h. The gist of the method: as §1
With `O=C(Nc1cccc(C(=O)Nc2ccc3[nH]ccc3c2)c1)c1ccc(Cl)cc1`, 11.1 µM corresponded to half-maximal inhibition (IC50).
`O=C(Nc1ccc2[nH]ccc2c1)c1cccc(NC(=O)c2ccccn2)c1`: 10.6 µM corresponded to half-maximal inhibition (IC50).
The same measure, in the same setting: then `O=C(Nc1ccc2[nH]ncc2c1)c1cccc(NC(=O)c2ccc(Br)cn2)c1`, with 9.65 µM.
The same measure, in the same setting: then `O=C(Nc1cccc(C(=O)Nc2ccc3[nH]ncc3c2)c1)c1ccc(C(F)(F)F)cc1`, with 4.41 µM; and `O=C(Nc1cccc(C(=O)Nc2ccc3[nH]ncc3c2)c1)c1ccccc1`, with 16.1 µM.

Another data set relates to Serine/threonine-protein kinase B-raf (Homo sapiens), P15056 [V600E]. The experiment in a line: Inhibition of BRAF V600E mutant in human A375 cells assessed as reduction in MEK phosphorylation by Western blot analysis. The class given is cell-based.
Sequence of Serine/threonine-protein kinase B-raf (Homo sapiens), P15056 [V600E] (P15056 whole entry V600E): as the sequence (P15056 whole entry) above, with V600E counted along it
Conditions: not given
The gist of the method: as §2
Turning to `O=C(Nc1cccc(C(=O)Nc2ccc3[nH]ncc3c2)c1)c1ccc(C(F)(F)F)cc1`, the inhibition result was “Dose-dependent effect”.

The test system of another data set is A-375. The experiment in a line: Induction of apoptosis in human A375 cells assessed as viable cells at 2 uM after 24 hrs by Annexin V-FITC/propidium iodide double staining-based flow cytometry (reference value: 96.2%). Particulars: A-375, 24 h, read-out: Activity. The class given is functional.
For `O=C(Nc1cccc(C(=O)Nc2ccc3[nH]ncc3c2)c1)c1ccc(C(F)(F)F)cc1`, the viability at 2 µM came out at 73.7%.

A further data set concerns A-375. The experiment in a line: Induction of apoptosis in human A375 cells assessed as necrotic cells at 2 uM after 24 hrs by Annexin V-FITC/propidium iodide double staining-based flow cytometry (reference value: 0.227%).
Conditions: not given
The class given is functional.
`O=C(Nc1cccc(C(=O)Nc2ccc3[nH]ncc3c2)c1)c1ccc(C(F)(F)F)cc1`: the Activity came out at 1.05%.

The next data set concerns the target T1, Serine/threonine-protein kinase B-raf. The experiment in a line: Induction of wild type BRAF activation in human WM1361 cells assessed as increase in ERK phosphorylation up to 0.15 uM by Western blot analysis. It counts as cell-based.
Conditions: not given
The gist of the method:
as §2
Consider `O=C(Nc1cccc(C(=O)Nc2ccc3[nH]ncc3c2)c1)c1ccc(C(F)(F)F)cc1`, for which the Activity entry is recorded as “Not Active”.

The test system of the next data set is A-375. The experiment in a line: Induction of apoptosis in human A375 cells assessed as early apoptotic cells at 2 uM after 24 hrs by Annexin V-FITC/propidium iodide double staining-based flow cytometry (reference value: 1.19%). It counts as functional.
Conditions: not given
Regarding `O=C(Nc1cccc(C(=O)Nc2ccc3[nH]ncc3c2)c1)c1ccc(C(F)(F)F)cc1`, the Activity amounted to 10.7%.

System in the next data set: not listed separately
The experiment in a line: Antiproliferative activity against wild type BRAF expressing human WM1361 cells after 48 hrs by MTT assay. Particulars: WM1361, 48 h. The class given is functional. The gist of the method:
as §1
Consider `O=C(Nc1cccc(C(=O)Nc2ccc3[nH]ccc3c2)c1)c1ccc(Cl)cc1`, for which half-maximal inhibition (IC50) was put at 19.6 µM.
On to `O=C(Nc1ccc2[nH]ccc2c1)c1cccc(NC(=O)c2ccccn2)c1`, for which inhibition was half-maximal at 17.4 µM (IC50).
`O=C(Nc1ccc2[nH]ncc2c1)c1cccc(NC(=O)c2ccc(Br)cn2)c1` came in with an IC50 of 19.6 µM.
On the same count and under the same terms, then `O=C(Nc1cccc(C(=O)Nc2ccc3[nH]ncc3c2)c1)c1ccc(C(F)(F)F)cc1`, with 12.8 µM; and `O=C(Nc1cccc(C(=O)Nc2ccc3[nH]ncc3c2)c1)c1ccccc1`, with 35.1 µM.

Another data set deals with A-375. The experiment in a line: Antiproliferative activity against human A375 cells harboring BRAF V600E mutant after 48 hrs by MTT assay. The class given is functional, cell-based. Particulars: A-375, 48 h. The gist of the method:
as §1
As to `O=C(Nc1cccc(C(=O)Nc2ccc3[nH]ccc3c2)c1)c1ccc(Cl)cc1`, 6.72 µM corresponded to half-maximal inhibition (IC50).
`O=C(Nc1ccc2[nH]ccc2c1)c1cccc(NC(=O)c2ccccn2)c1` gave an IC50 of 5.78 µM.
The same measure, in the same setting: then `O=C(Nc1ccc2[nH]ncc2c1)c1cccc(NC(=O)c2ccc(Br)cn2)c1`, with 7.58 µM.
`O=C(Nc1cccc(C(=O)Nc2ccc3[nH]ncc3c2)c1)c1ccc(C(F)(F)F)cc1`: half-maximal inhibition (IC50) was put at 1.97 µM.
`O=C(Nc1cccc(C(=O)Nc2ccc3[nH]ncc3c2)c1)c1ccccc1` displayed an IC50 of 9.12 µM.

A further data set relates to A-375. The experiment in a line: Induction of apoptosis in human A375 cells assessed as necrotic cells at 4 uM after 24 hrs by Annexin V-FITC/propidium iodide double staining-based flow cytometry (reference value: 0.227%). It counts as functional.
Conditions: not given
As for `O=C(Nc1cccc(C(=O)Nc2ccc3[nH]ncc3c2)c1)c1ccc(C(F)(F)F)cc1`, the Activity came to 0.652%.

In the next data set the test system is A-375. The experiment in a line: Effect on total ERK protein levels in human A375 cells at 0.05 to 5 uM by Western blot analysis. Particulars: a-375, 5 µM. It counts as ADME, cell-based. The gist of the method:
as §2
For `O=C(Nc1cccc(C(=O)Nc2ccc3[nH]ncc3c2)c1)c1ccc(C(F)(F)F)cc1`, the Activity result is recorded as “Non-Toxic”.
